# Bioassay records (PubChem BioAssay)
# ADAM10 inh – human ADAM10 inhibitors, primary screen, biochemical, QFRET, HTS; Disintegrin and metalloproteinase domain-containing protein 10 (Homo sapiens), O14672; recombinant ADAM10, EDANS/DABCYL FRET peptide cleavage, 3 h; hit rate 0.62% among 370,000; inhibition, % at 7 µM;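 active = inhibition above a per-campaign cutoff equal to the mean of compounds falling between control-based bounds plus 3 SD, cut at about 20% in these data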;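 note: 0% = DMSO wells while the 100% control is not disclosed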
# Target sequence (O14672 214-748 limits assumed): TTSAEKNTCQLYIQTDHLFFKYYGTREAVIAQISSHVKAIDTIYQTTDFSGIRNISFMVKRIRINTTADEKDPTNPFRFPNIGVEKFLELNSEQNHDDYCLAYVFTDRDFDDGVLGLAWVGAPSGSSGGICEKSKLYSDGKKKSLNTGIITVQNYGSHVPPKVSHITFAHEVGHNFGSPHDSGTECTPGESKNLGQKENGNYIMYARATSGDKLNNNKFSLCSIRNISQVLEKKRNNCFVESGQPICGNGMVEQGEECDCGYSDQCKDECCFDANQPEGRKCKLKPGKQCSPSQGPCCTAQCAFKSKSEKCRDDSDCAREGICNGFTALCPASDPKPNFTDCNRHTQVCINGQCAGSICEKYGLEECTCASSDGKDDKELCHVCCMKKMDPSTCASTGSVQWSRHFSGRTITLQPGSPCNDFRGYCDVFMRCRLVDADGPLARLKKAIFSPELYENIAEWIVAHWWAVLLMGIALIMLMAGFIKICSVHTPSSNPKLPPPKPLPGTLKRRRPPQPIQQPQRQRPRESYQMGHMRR
# KLK7 zymogen act – proKLK7 zymogen activators, primary screen, biochemical, fluorescence intensity | Kallikrein-7 (Homo sapiens), P49862 | purified proKLK7, EDANS-DABCYL substrate fluorescence; 100% is mature enzyme control, 0% vehicle | activation, % at 7 µM | hit rate 0.9% among 370,000 | AID 652039, 2013;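 active = activation above the mean of all tested compounds plus 3 SD, computed per campaign excluding outliers beyond control limits, cut at about 13% in these data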
# NR2E3 ag-1 – NR2E3 agonists in two-hybrid cells, primary screen, cell-based, luminescence, CHO-S, Gal4-NCOR/VP16-NR2E3; Photoreceptor-specific nuclear receptor (Homo sapiens), Q9Y5X4; luciferase; inhibition of corepressor binding, % at 3.98 µM; hit rate 0.35% among 360,000; AID 602229, 2012;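 active = inhibition above the mean of all tested compounds plus 3 SD, cut at about 70% in these data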;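 note: 0% = DMSO with NR2E3 transfected cells and 100% = cells lacking NR2E3 construct; higher means lower luciferase signal from less NR2E3 corepressor binding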
# ADAM17 inh – ADAM17 inhibitors, primary screen, biochemical, QFRET; Disintegrin and metalloproteinase domain-containing protein 17 (Homo sapiens), P78536; recombinant ADAM17, EDANS/DABCYL FRET peptide cleavage; inhibition, % at 6.95 µM; hit rate 0.83% among 370,000;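 active = inhibition above the mean of compounds lying between control limits plus 3 SD, set per campaign, cut at about 8.5% in these data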;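 note: 0% = DMSO-only wells as the low control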
# JMJD2C inh – inhibitors of GASC-1 histone demethylase, primary screen, biochemical, fluorescence, DELFIA europium | Lysine-specific demethylase 4C (Homo sapiens), Q9H3R0 | GST-JMJD2C(1-420) H3K9me3 demethylation | inhibition, % at 2.35 µM | hit rate 0.069% among 330,000;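 active = more than half of a compound's replicate wells show inhibition beyond 50%, single wells judged on their own value; inconclusive = some, but no more than half, of replicates pass 50% inhibition; inactive = no replicate passes 50% inhibition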;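 note: signal counts dimethyl H3K9 product captured on neutravidin plate; 0% = median of DMSO wells and 100% = 0.3 times that DMSO median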
# NR2E3 ag-2 – inhibitors of NR2E3-RetCOR corepressor binding, primary screen, NR2E3 agonist project, biochemical, TR-FRET, GST-NR2E3, biotin-RetCOR; inhibition of corepressor binding, % at 4.78 µM; hit rate 0.12% among 320,000; Photoreceptor-specific nuclear receptor (Homo sapiens), Q9Y5X4; 1536-well;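 active = percent inhibition above the cutoff of mean plus 3 SD of all tested compounds, set per screening campaign, cut at about 20% in these data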;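 note: 0% = DMSO wells and 100% = biotin wells as full block of FRET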
#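 Format: 1536-well format; test system: GST-NR2E3 and biotin-RetCOR proteins; read-out basis: percent inhibition of TR-FRET ratio; timing: 5 h incubation at 4 °C; detection: time-resolved FRET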
# KLK7 act conf – proKLK7 zymogen activators, confirmation, biochemical, fluorescence intensity, triplicate; shares compounds with KLK7 zymogen act; purified proKLK7, EDANS-DABCYL substrate fluorescence; scaled: vehicle 0, mature enzyme 100; activation, % at 7 µM; hit rate 68% among 3,200;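 active = activation, as change over the incubation, above the mean of all tested compounds plus 3 SD, cut at about 13% in these data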
# EDANS-DABCYL int – EDANS-DABCYL substrate optical interference, artefact control for kallikrein-7 zymogen activator project, biochemical, fluorescence intensity, high throughput. shares compounds with KLK7 zymogen act. activation, % at 7 µM. AID 686952, 2013. no enzyme, 4 h; solvent 0%, active enzyme control 100%. hit rate 80% among 3,200;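 active = activation above the all-compound mean plus 3 SD, ignoring values outside control-based bounds, cut at about 4.8% in these data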;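 note: value is the 4 h activation minus the activation read at time zero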
# EDANS interf – EDANS fluorescence interference in dose response, no enzyme | shares compounds with KLK7 zymogen act | EDANS-DABCYL peptide fluorescence interference | EC50, µM | hit rate 20% among 250;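 active = compounds that raise the fluorescence signal in this interference counterscreen, with EC50 at or below 10 µM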;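 note: intact quenched peptide substrate alone read at 355 nm excitation and 520 nm emission; signal is fluorescence gain from T0 to T4 after four hours at room temperature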
# Active calls of the source: *; i = inactive; ? = inconclusive; nt = no result given. Compounds with a hit are over-represented: about 2.5% of the library has one in this group of screens.
SMILES,ADAM10 inh,KLK7 zymogen act,NR2E3 ag-1,ADAM17 inh,JMJD2C inh,NR2E3 ag-2,KLK7 act conf,EDANS-DABCYL int,others
COCCNC(=O)C1CCCN(Cc2cccc(C(F)(F)F)c2)CC1 (stereo unspecified),1.6,-0.1,-59.0,-0.1,nt,nt,nt,nt,
COc1ccccc1-c1coc2c(CN3CCN(CCO)CC3)c(O)ccc2c1=O,i,110.8*,12.7,i,-0.8,0.3,73.9*,80.9*,
CCNC(=S)Nc1ccc2c(c1)c(=O)n(C)n2CC=C(C)C,i,46.0*,11.4,i,nt,nt,31.0*,32.8*,
COc1ccc2c(c1)CCCN2C(=O)C1CCCN(S(=O)(=O)c2cc(OC)ccc2OC)C1 (stereo unspecified),-8.0,0.4,nt,2.7,nt,nt,nt,nt,
CCCCN(CC)C(=O)c1cc2cc3ccc(OC)cc3nc2o1,i,13.0*,-80.1,-372.2,15.8,-0.2,-4.7,0.3,
CC1(C)CC(=O)c2cc(OCC(=O)NCCCN3CCN(c4ccccc4F)CC3)ccc2O1,-470.2,18.3*,-16.5,-162.7,11.7,6.3,17.2*,21.5*,
COc1cc(Cn2c3ccc(NC(=O)CC(C)C(F)(F)F)cc3c(=O)n2C)ccc1F (stereo unspecified),i,17.4*,9.8,-371.9,nt,nt,-6.8,-6.7,
O=C(c1ccc([N+](=O)[O-])cc1Cl)N1CCN(Cc2ccccc2)CC1,0.2,0.5,8.2,-1.1,nt,nt,nt,nt,
COc1ccccc1-c1coc2c(CN3CCN(C)CC3)c(O)ccc2c1=O,i,80.2*,-2.2,i,-2.8,0.6,73.3*,72.8*,
CC(C)NC(=O)COc1ccc2c(c1)C(=O)CC(C)(C)O2,i,36.7*,-10.2,-421.4,-18.1,-1.3,80.6*,84.7*,
N#C/C(=C\c1ccc(-c2nc3ccccc3s2)o1)C(N)=O,-63.5,17.2*,-102.0,-28.1,-1.8,-2.5,7.4,5.9*,
Cc1ccccc1C1N=C2Oc3ccccc3C=C2C(=O)N1 (stereo unspecified),-134.1,35.0*,16.5,-30.2,nt,nt,72.0*,72.6*,
O=C(NCc1ccc(C(F)(F)F)cc1)c1ccc(-c2ccc(F)c(F)c2)c2ccoc12,-1.0,-0.8,-28.3,1.1,nt,nt,nt,nt,
CCOc1ccc(/C=C/C(=O)N(C)CC(=O)Nc2cccc(F)c2)cc1OCC,-73.4,105.9*,-15.3,-20.4,5.9,-1.0,-9.9,-10.1,
COc1ccc(Nc2nc(N)nc(CSC(=S)N3CCCCC3)n2)cc1,0.3,0.5,-38.8,-2.8,8.8,4.0,nt,nt,
O=C(Nc1ccc2[nH]c(=O)[nH]c2c1)c1c(F)c(F)c(F)c(F)c1F,-40.2,18.9*,-15.9,-15.7,20.0,5.6,28.8*,22.2*,EDANS interf=i
CCc1ccc(C(=O)Cc2cc3cccc(OC)c3oc2=O)cc1,4.4,1.1,-82.8,-1.1,-12.5,-1.9,nt,nt,
Nc1nc(SCC(=O)Nc2ccc([N+](=O)[O-])cc2)[nH]c(=O)c1NC(=O)c1ccc(Br)o1,2.2,-0.2,-9.8,0.4,-5.7,-0.6,nt,nt,
COC(=O)C1=CN(Cc2ccc(OC)c(OC)c2)C=C(C(=O)OC)C1c1ccc(O)cc1,i,20.6*,-8.9,-451.4,1.5,nt,-147.2,-167.9,
Cc1cc(=O)oc2cc(O)cc(O)c12,i,65.8*,-17.7,i,nt,nt,67.3*,76.4*,
COc1ccccc1NC(=S)N1C2CCC1CC(NC(=O)NC13CC4CC(CC(C4)C1)C3)C2 (stereo unspecified),3.0,0.4,-18.8,-2.7,-14.0,6.7,nt,nt,
C=CCc1c(C)nc2ccc(C(=O)OCC)cc2c1Cl,-22.9,-1.0,-7.7,-7.3,0.5,-3.4,nt,nt,
O=C1Nc2ccc(S(=O)(=O)NCCCO)c3cccc1c23,i,63.6*,9.5,-411.5,-10.9,nt,82.9*,86.4*,
CC(C)c1ccc(/C=C2\Oc3c(ccc(O)c3CN3CCN(C)CC3)C2=O)cc1,-142.4,37.9*,10.7,-48.5,-0.4,-0.5,-16.5,-26.4,
CN1CCN(C(=O)c2cnn3c(C(F)(F)F)cc(-c4cccs4)nc23)CC1,-203.0,18.6*,-1.7,-53.2,-9.2,3.5,28.7*,25.1*,
SMILES,ADAM10 inh,KLK7 zymogen act,NR2E3 ag-1,ADAM17 inh,JMJD2C inh,NR2E3 ag-2,KLK7 act conf,EDANS-DABCYL int,others
CC[C@@H](C)[C@H](N)C(=O)NC[C@H]1O[C@@H](n2cnc3c(N)ncnc32)[C@H](O)[C@@H]1O,-9.7,-0.3,-24.9,-4.0,nt,nt,nt,nt,
FC(F)(F)c1cc(-c2cccs2)nc2ncnn12,i,19.2*,12.4,i,-11.3,1.1,66.9*,65.5*,
NCCOc1ccccc1-c1ccccc1,0.7,-0.5,17.8,-2.0,-4.1,-0.7,nt,nt,
COc1ccc(OC)c(N2C(=O)c3ccccc3C2c2nnnn2-c2ccc3c(c2)OCCO3)c1 (stereo unspecified),-2.9,-0.6,-16.8,-0.3,nt,nt,nt,nt,
CCN1CCN(Cc2c(O)ccc3c(=O)c(-c4ccccc4OC)coc23)CC1,i,50.4*,7.9,-446.6,-2.0,0.8,73.3*,78.2*,
O=C(NCCc1cn2ccccc2n1)c1ccccc1F,4.6,-0.3,-6.4,-1.2,9.2,1.7,nt,nt,
CCOC(=O)[C@@H]1[C@H]2COc3cc(OC)ccc3[C@@H]2N2C(=O)N(c3cccc(Cl)c3)C(=O)[C@@]12C,nt,nt,-23.2,nt,-0.1,-0.8,nt,nt,
CCN(CC)S(=O)(=O)c1cccc(-c2cn3cccnc3n2)c1,i,20.7*,-22.2,i,-1.3,-3.8,37.5*,24.7*,EDANS interf=>69.5
CCCCN(CCCNC(=O)c1ccc2c(c1)NC(=O)CN2C)c1ccccc1,-2.1,-0.3,-31.2,2.1,nt,nt,nt,nt,
COc1ccccc1CC(=O)Nc1ccc(NC(=O)c2cccs2)cc1,0.8,52.0*,-25.9,0.3,3.7,-0.5,72.5*,59.5*,EDANS interf=8.18*
